Results taken from ChEMBL document CHEMBL5661979, “Pharmacological inhibition of BMK1 suppresses tumor growth through promyelocytic leukemia protein” (Cancer Cell, 2010).

Legend:
[1] = molecular target: T1, Cyclin-dependent kinase 5 (Homo sapiens, UniProt Q00535); assay: Inhibition of CDK5 in human HeLa cells lysate pre incubated for 15 mins followed by ATP acyl phosphate probe addition and measured after 10 mins by LC-MS/MS analysis; format: subcellular
Method in brief: (§1)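 KiNativ profiling in HeLa lysate (5 mg/mL total protein). Lysate incubated 15 min with inhibitor at 50, 10, 2, 0.8 or 0 μM. ATP or ADP acylphosphate probe then added (5 μM final) and reacted 10 min. Reaction stopped with urea and analysed by targeted MS, using up to four fragment ions per kinase peptide-probe conjugate. % inhibition taken against untreated lysate. Run in duplicate.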

[2] = molecular target: T1, Cyclin-dependent kinase 5; assay: Inhibition of CDK5 in human HeLa cells lysate pre incubated for 15 mins followed by ADP acyl phosphate probe addition and measured after 10 mins by LC-MS/MS analysis; format: subcellular; method in brief: as §1
eIF-2-alpha kinase GCN2 = eIF-2-alpha kinase GCN2 (Homo sapiens, UniProt Q9P2K8); assay: Inhibition of GCN2 in human HeLa cells lysate at 2 uM pre incubated for 15 mins followed by ATP acyl phosphate probe addition and measured after 10 mins by LC-MS/MS analysis relative to control; format: subcellular; conditions: time 25.0 min
[3] = molecular target: Calcium/calmodulin-dependent protein kinase type II subunit delta (Homo sapiens, UniProt Q13557); assay: Inhibition of CAMK2d in human HeLa cells lysate pre incubated for 15 mins followed by ATP acyl phosphate probe addition and measured after 10 mins by LC-MS/MS analysis; format: subcellular
Calcium/calmodulin-dependent protein kinase type II subunit delta, sequence (Q13557 whole entry, the tested form may be a part): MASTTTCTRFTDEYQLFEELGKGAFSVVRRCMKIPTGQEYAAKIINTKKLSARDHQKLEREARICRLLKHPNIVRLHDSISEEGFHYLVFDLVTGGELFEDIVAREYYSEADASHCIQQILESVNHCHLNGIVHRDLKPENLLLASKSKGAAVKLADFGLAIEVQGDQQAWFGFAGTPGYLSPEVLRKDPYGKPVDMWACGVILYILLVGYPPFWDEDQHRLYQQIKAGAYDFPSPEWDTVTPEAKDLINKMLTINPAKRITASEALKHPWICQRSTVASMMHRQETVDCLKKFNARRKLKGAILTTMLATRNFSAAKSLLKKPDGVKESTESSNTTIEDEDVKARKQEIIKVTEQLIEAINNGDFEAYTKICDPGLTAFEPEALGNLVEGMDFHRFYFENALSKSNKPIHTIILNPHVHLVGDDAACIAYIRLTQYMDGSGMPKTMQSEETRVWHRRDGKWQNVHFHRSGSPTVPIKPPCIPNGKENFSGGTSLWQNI
Method in brief: (§2)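 KiNativ-type profiling in HeLa lysate (5 mg/mL total protein). Lysate preincubated 15 min with inhibitor at 50, 10, 2, 0.8 or 0 μM, then ATP or ADP acylphosphate probe added (5 μM final) for 10 min. Reaction stopped with urea and analysed by targeted MS, using up to four fragment ions per kinase peptide-probe conjugate. % inhibition calculated against untreated lysate. Duplicate reactions.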

[4] = molecular target: T2, Mitogen-activated protein kinase kinase kinase 7 (Homo sapiens) (UniProt O43318); assay: Inhibition of TAK1 in human HeLa cells lysate at 10 uM pre incubated for 15 mins followed by ATP acyl phosphate probe addition and measured after 10 mins by LC-MS/MS analysis relative to control; format: subcellular; conditions: time 25.0 min
T2 sequence (whole entry): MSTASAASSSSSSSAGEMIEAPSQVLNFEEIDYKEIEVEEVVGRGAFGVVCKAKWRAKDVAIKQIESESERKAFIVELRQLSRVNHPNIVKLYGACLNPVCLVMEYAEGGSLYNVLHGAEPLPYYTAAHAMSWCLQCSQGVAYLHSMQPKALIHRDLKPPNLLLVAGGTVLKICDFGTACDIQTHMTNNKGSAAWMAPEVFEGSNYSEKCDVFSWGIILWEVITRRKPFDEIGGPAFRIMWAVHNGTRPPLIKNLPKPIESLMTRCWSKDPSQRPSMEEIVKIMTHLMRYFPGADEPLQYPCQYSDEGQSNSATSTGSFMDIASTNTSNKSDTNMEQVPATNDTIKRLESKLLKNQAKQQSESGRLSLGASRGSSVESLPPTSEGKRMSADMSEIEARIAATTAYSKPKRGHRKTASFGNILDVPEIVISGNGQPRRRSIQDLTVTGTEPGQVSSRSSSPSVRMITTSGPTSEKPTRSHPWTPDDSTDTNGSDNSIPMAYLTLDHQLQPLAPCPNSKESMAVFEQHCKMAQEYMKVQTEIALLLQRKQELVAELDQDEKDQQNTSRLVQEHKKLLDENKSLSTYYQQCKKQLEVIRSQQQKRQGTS

[5] = Inhibition of HGK/MINK/TNIK in human HeLa cells lysate at 10 uM pre incubated for 15 mins followed by ADP acyl phosphate probe addition and measured after 10 mins by LC-MS/MS analysis relative to control; conditions: 25 min, condition cancer
[6] = molecular target: Cyclin-dependent kinase 13 (Homo sapiens, UniProt Q14004); assay: Inhibition of CHED in human HeLa cells lysate at 50 uM pre incubated for 15 mins followed by ADP acyl phosphate probe addition and measured after 10 mins by LC-MS/MS analysis relative to control; format: subcellular; conditions: time 25.0 min; method in brief: as §1
Cyclin-dependent kinase 13, sequence (Q14004 whole entry, looked up, canonical isoform): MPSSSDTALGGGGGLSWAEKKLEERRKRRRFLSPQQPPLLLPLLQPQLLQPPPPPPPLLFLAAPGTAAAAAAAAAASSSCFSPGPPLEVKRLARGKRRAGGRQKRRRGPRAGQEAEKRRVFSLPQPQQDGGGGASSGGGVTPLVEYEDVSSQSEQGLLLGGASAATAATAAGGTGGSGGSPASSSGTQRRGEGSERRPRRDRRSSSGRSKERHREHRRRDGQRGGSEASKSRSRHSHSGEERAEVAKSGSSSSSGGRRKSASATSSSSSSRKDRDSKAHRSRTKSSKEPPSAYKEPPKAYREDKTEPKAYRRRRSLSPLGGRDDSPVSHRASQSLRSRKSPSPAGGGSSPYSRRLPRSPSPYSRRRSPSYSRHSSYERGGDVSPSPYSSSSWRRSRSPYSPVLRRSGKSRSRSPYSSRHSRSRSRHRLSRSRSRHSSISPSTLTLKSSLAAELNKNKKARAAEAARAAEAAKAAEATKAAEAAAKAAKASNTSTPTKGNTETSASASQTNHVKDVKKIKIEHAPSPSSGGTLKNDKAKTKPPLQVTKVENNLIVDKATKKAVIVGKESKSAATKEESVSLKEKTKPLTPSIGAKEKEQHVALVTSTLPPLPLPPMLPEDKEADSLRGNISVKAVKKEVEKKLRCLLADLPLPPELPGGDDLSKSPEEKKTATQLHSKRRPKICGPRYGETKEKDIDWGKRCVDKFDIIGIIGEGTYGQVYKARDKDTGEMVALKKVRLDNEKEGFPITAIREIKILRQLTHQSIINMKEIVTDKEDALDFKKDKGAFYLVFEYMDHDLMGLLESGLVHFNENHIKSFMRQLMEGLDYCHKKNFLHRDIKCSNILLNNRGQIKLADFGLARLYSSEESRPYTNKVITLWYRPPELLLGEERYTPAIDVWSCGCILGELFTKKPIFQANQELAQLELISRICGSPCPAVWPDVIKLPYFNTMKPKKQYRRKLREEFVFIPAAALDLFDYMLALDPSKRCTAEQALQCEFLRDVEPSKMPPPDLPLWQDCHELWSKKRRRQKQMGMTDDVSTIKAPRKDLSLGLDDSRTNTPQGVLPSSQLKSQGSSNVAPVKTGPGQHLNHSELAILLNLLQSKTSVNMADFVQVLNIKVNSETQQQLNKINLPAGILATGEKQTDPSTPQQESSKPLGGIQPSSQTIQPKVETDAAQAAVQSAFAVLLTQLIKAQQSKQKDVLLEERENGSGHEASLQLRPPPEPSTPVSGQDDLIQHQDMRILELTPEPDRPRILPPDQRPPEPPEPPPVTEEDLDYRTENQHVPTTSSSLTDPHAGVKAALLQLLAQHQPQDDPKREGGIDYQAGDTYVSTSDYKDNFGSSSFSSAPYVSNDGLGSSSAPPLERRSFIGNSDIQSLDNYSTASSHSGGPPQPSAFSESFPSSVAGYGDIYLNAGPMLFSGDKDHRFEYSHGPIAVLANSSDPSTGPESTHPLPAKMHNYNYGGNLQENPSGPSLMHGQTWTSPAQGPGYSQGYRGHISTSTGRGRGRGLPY

[7] = molecular target: Serine/threonine-protein kinase PLK1 (Homo sapiens, UniProt P53350); assay: Inhibition of PLK1 splice variant in human HeLa cells lysate pre incubated for 15 mins followed by ADP acyl phosphate probe addition and measured after 10 mins by LC-MS/MS analysis; format: subcellular
Serine/threonine-protein kinase PLK1, sequence (P53350 2-603 limits assumed, stated change not applied): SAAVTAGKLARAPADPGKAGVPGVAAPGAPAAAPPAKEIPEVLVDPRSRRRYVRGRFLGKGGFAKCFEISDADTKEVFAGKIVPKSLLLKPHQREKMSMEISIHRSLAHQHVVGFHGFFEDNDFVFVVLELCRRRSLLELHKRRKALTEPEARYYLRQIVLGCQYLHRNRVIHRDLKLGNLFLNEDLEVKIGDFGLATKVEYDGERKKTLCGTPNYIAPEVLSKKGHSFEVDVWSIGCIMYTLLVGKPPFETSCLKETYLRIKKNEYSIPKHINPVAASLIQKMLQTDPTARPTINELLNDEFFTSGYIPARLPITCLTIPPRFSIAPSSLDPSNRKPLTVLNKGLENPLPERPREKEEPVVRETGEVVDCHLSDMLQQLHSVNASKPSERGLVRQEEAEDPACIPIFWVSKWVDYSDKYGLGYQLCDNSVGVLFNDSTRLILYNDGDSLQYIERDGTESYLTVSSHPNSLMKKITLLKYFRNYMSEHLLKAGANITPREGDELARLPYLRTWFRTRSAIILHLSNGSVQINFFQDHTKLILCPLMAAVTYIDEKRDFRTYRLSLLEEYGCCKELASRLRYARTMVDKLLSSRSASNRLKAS

Ephrin type-A receptor 2 = Ephrin type-A receptor 2 (Homo sapiens, UniProt P29317); assay: Inhibition of EphA2 in human HeLa cells lysate at 50 uM pre incubated for 15 mins followed by ATP acyl phosphate probe addition and measured after 10 mins by LC-MS/MS analysis relative to control; format: subcellular; conditions: time 25.0 min
[8] = molecular target: T3, Phosphatidylinositol 5-phosphate 4-kinase type-2 alpha (Homo sapiens, UniProt P48426); assay: Inhibition of PIP5K2A in human HeLa cells lysate pre incubated for 15 mins followed by ADP acyl phosphate probe addition and measured after 10 mins by LC-MS/MS analysis; format: subcellular
T3 sequence (P48426 whole entry): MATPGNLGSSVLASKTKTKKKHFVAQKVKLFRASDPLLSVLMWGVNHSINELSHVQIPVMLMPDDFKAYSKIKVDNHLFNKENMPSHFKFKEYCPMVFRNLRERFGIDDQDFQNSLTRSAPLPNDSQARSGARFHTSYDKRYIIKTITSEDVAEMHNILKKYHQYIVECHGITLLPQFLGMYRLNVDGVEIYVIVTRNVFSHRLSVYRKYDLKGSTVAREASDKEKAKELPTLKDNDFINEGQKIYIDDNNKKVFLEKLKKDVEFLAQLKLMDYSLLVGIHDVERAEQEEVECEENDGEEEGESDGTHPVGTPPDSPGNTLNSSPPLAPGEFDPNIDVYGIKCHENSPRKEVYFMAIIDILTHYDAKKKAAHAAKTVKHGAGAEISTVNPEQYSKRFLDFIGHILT

[9] = molecular target: Calcium/calmodulin-dependent protein kinase type 1D (Homo sapiens, UniProt Q8IU85); assay: Inhibition of CAMK1d in human HeLa cells lysate at 10 uM pre incubated for 15 mins followed by ATP acyl phosphate probe addition and measured after 10 mins by LC-MS/MS analysis relative to control; format: subcellular; conditions: time 25.0 min; method in brief: as §2
Calcium/calmodulin-dependent protein kinase type 1D, sequence (Q8IU85 whole entry, looked up): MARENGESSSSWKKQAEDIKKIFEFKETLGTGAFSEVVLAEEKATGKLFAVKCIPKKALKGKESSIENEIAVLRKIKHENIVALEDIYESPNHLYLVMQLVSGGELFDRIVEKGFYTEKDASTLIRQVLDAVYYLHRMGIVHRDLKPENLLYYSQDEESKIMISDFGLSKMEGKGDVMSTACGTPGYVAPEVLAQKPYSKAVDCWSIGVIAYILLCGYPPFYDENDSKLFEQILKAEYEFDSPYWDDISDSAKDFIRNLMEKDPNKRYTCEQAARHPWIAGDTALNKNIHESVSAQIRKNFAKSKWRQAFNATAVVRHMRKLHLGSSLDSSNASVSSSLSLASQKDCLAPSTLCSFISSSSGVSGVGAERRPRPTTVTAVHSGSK

[10] = molecular target: Serine/threonine-protein kinase ATR (Homo sapiens, UniProt Q13535); assay: Inhibition of ATR in human HeLa cells lysate at 50 uM pre incubated for 15 mins followed by ATP acyl phosphate probe addition and measured after 10 mins by LC-MS/MS analysis relative to control; format: subcellular; conditions: time 25.0 min; method in brief: as §2
[11] = Inhibition of CDK5/PRKX/PRKY in human HeLa cells lysate at 2 uM pre incubated for 15 mins followed by ADP acyl phosphate probe addition and measured after 10 mins by LC-MS/MS analysis relative to control; conditions: 25 min, condition cancer; method in brief: as §1
[12] = molecular target: Serine/threonine-protein kinase Nek9 (Homo sapiens, UniProt Q8TD19); assay: Inhibition of NEK9 in human HeLa cells lysate pre incubated for 15 mins followed by ADP acyl phosphate probe addition and measured after 10 mins by LC-MS/MS analysis; format: subcellular
Serine/threonine-protein kinase Nek9, sequence (Q8TD19 whole entry): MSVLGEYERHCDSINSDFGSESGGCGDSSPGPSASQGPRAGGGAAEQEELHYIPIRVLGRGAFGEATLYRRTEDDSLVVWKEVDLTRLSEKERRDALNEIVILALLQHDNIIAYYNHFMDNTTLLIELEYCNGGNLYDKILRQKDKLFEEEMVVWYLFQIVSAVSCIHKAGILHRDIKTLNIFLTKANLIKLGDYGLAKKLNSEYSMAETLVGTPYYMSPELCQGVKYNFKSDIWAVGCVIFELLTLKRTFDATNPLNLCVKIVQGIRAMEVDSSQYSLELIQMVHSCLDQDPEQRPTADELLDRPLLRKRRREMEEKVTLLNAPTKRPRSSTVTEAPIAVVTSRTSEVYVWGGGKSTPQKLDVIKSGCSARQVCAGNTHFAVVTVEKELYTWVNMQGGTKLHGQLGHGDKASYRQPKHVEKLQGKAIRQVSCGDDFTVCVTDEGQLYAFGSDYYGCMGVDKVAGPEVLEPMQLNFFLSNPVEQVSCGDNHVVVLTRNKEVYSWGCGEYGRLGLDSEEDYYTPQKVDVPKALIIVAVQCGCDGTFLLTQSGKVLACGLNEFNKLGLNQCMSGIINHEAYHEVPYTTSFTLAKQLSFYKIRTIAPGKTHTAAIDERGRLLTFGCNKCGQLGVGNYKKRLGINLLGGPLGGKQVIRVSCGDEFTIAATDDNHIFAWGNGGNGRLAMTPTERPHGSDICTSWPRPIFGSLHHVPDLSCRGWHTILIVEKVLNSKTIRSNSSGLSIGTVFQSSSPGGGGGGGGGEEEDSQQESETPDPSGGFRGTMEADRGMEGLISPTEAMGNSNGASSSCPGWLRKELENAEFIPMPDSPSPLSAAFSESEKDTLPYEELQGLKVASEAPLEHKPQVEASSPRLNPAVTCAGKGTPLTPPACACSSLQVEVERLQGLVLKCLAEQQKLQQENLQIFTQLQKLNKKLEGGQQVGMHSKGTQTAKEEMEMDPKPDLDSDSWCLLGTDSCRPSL

[13] = molecular target: Interleukin-1 receptor-associated kinase 4 (Homo sapiens, UniProt Q9NWZ3); assay: Inhibition of IRAK4 in human HeLa cells lysate pre incubated for 15 mins followed by ATP acyl phosphate probe addition and measured after 10 mins by LC-MS/MS analysis; format: subcellular
Interleukin-1 receptor-associated kinase 4, sequence (Q9NWZ3 whole entry): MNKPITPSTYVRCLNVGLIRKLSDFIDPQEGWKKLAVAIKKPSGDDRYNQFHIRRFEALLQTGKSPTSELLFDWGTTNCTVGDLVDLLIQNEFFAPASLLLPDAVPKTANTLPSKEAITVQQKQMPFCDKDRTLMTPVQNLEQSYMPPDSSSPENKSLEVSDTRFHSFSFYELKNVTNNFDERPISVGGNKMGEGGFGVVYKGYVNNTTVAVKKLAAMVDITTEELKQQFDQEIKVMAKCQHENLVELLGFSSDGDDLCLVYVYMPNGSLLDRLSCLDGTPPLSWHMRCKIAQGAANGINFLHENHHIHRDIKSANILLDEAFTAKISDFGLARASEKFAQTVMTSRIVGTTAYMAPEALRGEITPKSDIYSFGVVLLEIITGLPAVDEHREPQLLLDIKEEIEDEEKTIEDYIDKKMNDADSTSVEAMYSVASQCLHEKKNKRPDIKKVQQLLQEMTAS

[14] = Inhibition of Wnk1/2/4 in human HeLa cells lysate pre incubated for 15 mins followed by ATP acyl phosphate probe addition and measured after 10 mins by LC-MS/MS analysis; format: subcellular

T1 sequence (Q00535 whole entry, the tested form may be a part): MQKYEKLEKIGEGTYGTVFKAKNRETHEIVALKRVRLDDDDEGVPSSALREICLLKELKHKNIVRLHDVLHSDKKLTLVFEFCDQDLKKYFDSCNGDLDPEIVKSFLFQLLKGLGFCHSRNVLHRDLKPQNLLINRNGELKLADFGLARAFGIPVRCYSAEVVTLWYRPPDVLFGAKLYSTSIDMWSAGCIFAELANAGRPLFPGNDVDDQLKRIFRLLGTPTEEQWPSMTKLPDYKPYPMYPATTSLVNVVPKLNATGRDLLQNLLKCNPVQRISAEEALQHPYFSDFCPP

Structure (SMILES): CCOc1cc(N2CCC(O)CC2)ccc1Nc1ncc2c(n1)N(C)c1ccccc1C(=O)N2C
- IC50 [1]: > 50 µM
- IC50 [2]: > 50 µM
- inhibition (eIF-2-alpha kinase GCN2): 0.2%
- IC50 [3]: > 50 µM
- inhibition [4]: 21.2%
- inhibition at 10 µM [5]: -25.3%
- inhibition [6]: 12%
- IC50 [7]: > 50 µM
- inhibition (Ephrin type-A receptor 2): -7.8%
- IC50 [8]: > 50 µM
- inhibition [9]: -7.6%
- inhibition [10]: 13.9%
- inhibition at 2 µM [11]: 9.4%
- IC50 [12]: > 50 µM
- IC50 [13]: > 50 µM
- IC50 [14]: > 50 µM
